In ChEMBL document CHEMBL1122325, “2-[(Phenylthio)methyl]pyridine derivatives: new antiinflammatory agents” (1983):
Active and inactive are the calls of the source. No cut-off for these calls is given here.

Assays:
Rattus norvegicus [1] = species on record: Rattus norvegicus; assay: animal or person; format: functional; conditions: po
Rattus norvegicus [2] = assay: Inhibition of dermal RPAR in rats following p.o. administration.; format: functional
How it was run: (§1)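 Male Sprague-Dawley rats (140-160 g, n=6/group), fasted 18 h, given iv BSA 0.15% w/v with 0.4% Evans Blue in saline, then test agent orally in 0.2% methylcellulose about 1 h later (three dose levels, vehicle controls). Anti-BSA rabbit γ-globulin injected intradermally 30 min post-dose; lesions excised at 4 h, dye-outlined diameters measured, percent inhibition of lesion area versus control; 40% inhibition dose by least-squares regression.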

Rattus norvegicus [3] = species on record: Rattus norvegicus; assay: Reduction in exudate volume in rat pleural RPAR test.; format: functional
How it was run: (§2)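 Fasted male Sprague-Dawley rats (160-200 g, 8-10/group) received BSA 3 mg/kg iv, then 1 h later intrapleural rabbit anti-BSA γ-globulin (0.2 mL); oral compound (four doses, 0.2% methylcellulose) or vehicle 30 min before. At 4 h, exudate volume and white cell count by phenol red dye dilution; percent inhibition versus control mean; ED50 by least-squares regression.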

Rattus norvegicus [4] = species on record: Rattus norvegicus; assay: Reduction in leukocyte numbers in rat pleural RPAR exudate.; format: functional
How it was run: as §2

Rattus norvegicus [5] = species on record: Rattus norvegicus; assay: (§3) Reduction in leukocyte numbers in rat pleural RPAR exudate; Nonactive.; format: functional, organism-based
How it was run: as §2

Rattus norvegicus [6] = species on record: Rattus norvegicus; assay: as §3; format: functional, organism-based; remark: listed apart in the source
How it was run: as §2

Rattus norvegicus [7] = species on record: Rattus norvegicus; assay: Reduction in exudate volume in rat pleural RPAR test; Nonactive.; format: functional, organism-based
How it was run: as §2

Rattus norvegicus [8] = species on record: Rattus norvegicus; assay: Reduction in exudate volume in rat pleural carrageenan test.; format: functional
How it was run: (§4)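 Fasted male Sprague-Dawley rats (160-200 g, 8-10/group) dosed orally at four levels in 0.2% methylcellulose, or vehicle, 30 min before intrapleural carrageenin (125 μg in 0.2 mL saline); no iv BSA. Killed 4 h later; pleural exudate volume and white cells measured by phenol red dye dilution, inhibition calculated against vehicle controls.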

Rattus norvegicus [9] = assay: Inhibition of dermal RPAR in rats following p.o. administration; Not significant.; format: functional
How it was run: as §1

Rattus norvegicus [10] = assay: Percent inhibition of rat dermal RPAR following 350 umol/kg p.o. administration.; format: functional; conditions: po
How it was run: as §1

Rattus norvegicus [11] = species on record: Rattus norvegicus; assay: Reduction in leukocyte numbers in rat pleural carrageenan test.; format: functional
How it was run: as §4

Row | Structure (SMILES) | inhibition in vivo at 350 µmol/kg (Rattus norvegicus [1]) [%] | ED40 (Rattus norvegicus [2]) [µM/kg] | other results
1 | Brc1ccc(CSCc2ccccn2)cc1 | 31 | – | –
2 | Nc1ccc(SCc2ccccn2)cc1 | 25 | – | –
3 | Cl.Clc1ccc(SCc2ccccn2)cc1Cl | – | 402 | –
4 | CC(Sc1ccc(Br)cc1)c1ccccn1.Cl (stereo unspecified) | – | 212 | –
5 | Cl.FC(F)(F)c1cccc(SCc2ccccn2)c1 | – | 307 | –
6 | COc1cccc(SCc2ccccn2)c1.Cl | – | 273 | –
7 | Cl.Clc1ccc(SCc2ccccn2)cc1 | – | 186 | ED50 (Rattus norvegicus [3]): 154 µmol/kg; ED50 (Rattus norvegicus [4]): 162 µmol/kg
8 | COc1ccc2c(c1)c(CC(=O)O)c(C)n2C(=O)c1ccc(Cl)cc1 [INDOMETHACIN] | – | – | ED50 (Rattus norvegicus [5]): inactive; ED50 (Rattus norvegicus [6]): inactive; ED50 (Rattus norvegicus [7]): inactive; ED50 (Rattus norvegicus [8]): 3 µmol/kg; ED40 (Rattus norvegicus [9]): inactive
9 | Cl.Clc1ccccc1SCc1ccccn1 | – | 300 | –
10 | Brc1ccc(SCc2cc(-c3ccccc3)ccn2)cc1 | – | – | ED40 (Rattus norvegicus [9]): inactive
11 | Cl.O=S(=O)(Cc1ccccn1)c1ccc(Br)cc1 | – | 192 | –
12 | Cl.[O-][n+]1ccccc1CSc1ccc(Br)cc1 | – | 148 | –
13 | Cl.Clc1cccc(SCc2ccccn2)c1 | – | 223 | –
14 | Brc1ccc(SCc2cccnc2)cc1 | 23 | – | –
15 | Brc1ccccc1SCc1ccccn1.Cl | – | 282 | –
16 | Cc1cccnc1CSc1ccc(Br)cc1 | 25 | – | –
17 | COc1ccc(SCc2ccccn2)cc1.Cl | – | – | Inhibition (Rattus norvegicus [9]): 23%
18 | Clc1ccc(Cc2ccccn2)cc1 | 35 | – | –
19 | CN1CCCCC1CSc1ccc(Br)cc1.Cl (stereo unspecified) | – | 159 | –
20 | Brc1ccc(SCc2ccncc2)cc1 | 26 | – | –
21 | Cc1cc(C(C)(C)C)ccc1SCc1ccccn1 | 30 | – | –
22 | Cc1ccc(O)c(CSc2ccc(Br)cc2)n1 | – | – | ED40 (Rattus norvegicus [9]): inactive
23 | Cl.[O-][S+](Cc1ccccn1)c1ccc(Br)cc1 (stereo unspecified) | – | 216 | –
24 | COc1cccnc1CSc1ccc(Br)cc1 | – | – | inhibition in vivo at 350 µmol/kg (Rattus norvegicus [10]): 26%
25 | c1ccc(CSc2nc3ccccc3s2)nc1 | – | – | ED40 (Rattus norvegicus [9]): inactive
26 | Brc1ccc(SCc2cccc(CSc3ccc(Br)cc3)n2)cc1 | – | – | ED40 (Rattus norvegicus [9]): inactive
27 | Cl.Oc1nc(SCc2ccccn2)nc2ccccc12 | – | 177 | –

Row | Structure (SMILES) | inhibition in vivo at 350 µmol/kg (Rattus norvegicus [1]) [%] | ED40 (Rattus norvegicus [2]) [µM/kg] | other results
28 | Cl.c1ccc(SCc2ccccn2)cc1 | – | 101 | ED50 (Rattus norvegicus [3]): 172 µmol/kg; ED50 (Rattus norvegicus [4]): 252 µmol/kg
29 | Oc1cccnc1CSc1ccc(Br)cc1 | – | – | ED40 (Rattus norvegicus [9]): inactive
30 | Clc1cccc(CSc2ccc(Br)cc2)n1 | – | – | ED40 (Rattus norvegicus [9]): inactive
31 | Cl.O=[N+]([O-])c1ccc(SCc2ccccn2)cc1 | – | 233 | –
32 | Cl.c1ccc(CSc2ncccn2)nc1 | – | 283 | –
33 | Clc1ccc(OCc2ccccn2)cc1 | 39 | – | –
34 | c1ccc(CCc2ccccn2)cc1 | 36 | – | –
35 | Brc1ccc(Sc2ccccn2)cc1.Cl | – | 369 | –
36 | CC(C)(C)c1ccc(SCc2ccccn2)cc1 | 34 | – | –
37 | Brc1ccc(SCC2CCCCN2)cc1 (stereo unspecified) | – | 430 | –
38 | CC(=O)Nc1ccc(SCc2ccccn2)cc1 | 30 | – | –
39 | c1ccc(CSc2nc3ccccc3o2)nc1 | 26 | – | –
40 | Brc1ccc(NCc2ccccn2)cc1 | – | – | ED40 (Rattus norvegicus [9]): inactive
41 | C[C@]12CCC(=O)C=C1CC[C@@H]1[C@@H]2[C@@H](O)C[C@@]2(C)[C@H]1CC[C@]2(O)C(=O)CO [HYDROCORTISONE] | – | 33 | ED50 (Rattus norvegicus [3]): 38 µmol/kg; ED50 (Rattus norvegicus [11]): 25 µmol/kg; ED50 (Rattus norvegicus [4]): 50 µmol/kg; ED50 (Rattus norvegicus [8]): 33 µmol/kg
42 | Oc1ccc(SCc2ccccn2)cc1 | – | – | ED40 (Rattus norvegicus [9]): inactive
43 | Cl.Fc1ccc(SCc2ccccn2)cc1 | – | 159 | ED50 (Rattus norvegicus [3]): 137 µmol/kg; ED50 (Rattus norvegicus [4]): 129 µmol/kg
44 | Brc1ccc(CSc2ccccn2)cc1 | 36 | – | –
45 | Cc1ccc(CSc2ccc(Br)cc2)nc1 | – | – | ED40 (Rattus norvegicus [9]): inactive
46 | Brc1ccc(SCCc2ccccn2)cc1 | – | – | ED40 (Rattus norvegicus [9]): inactive
47 | c1ccc(CSC2CCCCC2)nc1 | 21 | – | –
48 | Clc1ccnc(CSc2ccc(Br)cc2)c1 | – | – | ED40 (Rattus norvegicus [9]): inactive
49 | Cl.Cl.c1ccc(CSc2ccncc2)nc1 | – | 149 | –
50 | Brc1ccc(SCc2ccccn2)cc1.Cl | – | 151 | ED50 (Rattus norvegicus [3]): 82 µmol/kg; ED50 (Rattus norvegicus [11]): 215 µmol/kg; ED50 (Rattus norvegicus [4]): 73 µmol/kg; ED50 (Rattus norvegicus [8]): 142 µmol/kg
51 | Cc1ccc(SCc2ccccn2)cc1 | – | – | ED40 (Rattus norvegicus [9]): inactive
52 | C[n+]1ccccc1CSc1ccc(Br)cc1 | 22 | – | –
53 | Cc1cccc(CSc2ccc(Br)cc2)n1 | 28 | – | –
